The results in this text go back to ChEMBL document CHEMBL4229548, “Design, synthesis and biological evaluation of lazabemide derivatives as inhibitors of monoamine oxidase” (Bioorg Med Chem, 2018).

The test system of series [1] is Rattus norvegicus. In words: In-vivo inhibition of MAO in rat assessed as 5-hydroxytryptamine level in plasma at 20 mg/kg/day, po administered for 1 week measured post last dose by HPLC method (reference value: 67.4 +/- 5.9 ng/ml). It is filed as functional.
Series [2] can be described thus: Acute toxicity in po dosed rat. It is filed as organism-based. The settings on record: in vivo.
The test system of series [3] is Rattus norvegicus. In words: In-vivo inhibition of MAOA in rat brain at 20 mg/kg/day, po administered for 1 week measured post last dose. Type of series: functional, organism-based.
The test system of series [4] is Rattus norvegicus. In words: In-vivo inhibition of MAO in rat assessed as norepinephrine level in brain at 20 mg/kg/day, po administered for 1 week measured post last dose by HPLC method (reference value: 1.438 +/- 0.054 ng/mg). It is filed as functional.
The test system of series [5] is Rattus norvegicus. In words: In-vivo inhibition of MAOA in rat plasma at 20 mg/kg/day, po administered for 1 week measured post last dose. It is filed as functional, organism-based.
Series [6] has as its system Rattus norvegicus. In words: In-vivo inhibition of MAO in rat assessed as 5-hydroxytryptamine level in brain at 20 mg/kg/day, po administered for 1 week measured post last dose by HPLC method (reference value: 0.211 +/- 0.03 ng/mg). Type of series: functional.
Series [7] concerns Rattus norvegicus. In words: In-vivo inhibition of MAO in rat assessed as dopamine level in plasma at 20 mg/kg/day, po administered for 1 week measured post last dose by HPLC method (reference value: 121.3 +/- 10.1 ng/ml). It is filed as functional.
For series [8], the system named is Rattus norvegicus. In words: In-vivo inhibition of MAO in rat assessed as norepinephrine level in plasma at 20 mg/kg/day, po administered for 1 week measured post last dose by HPLC method (reference value: 200 +/- 13.2 ng/ml). It is filed as functional.
The subject of series [9] is Rattus norvegicus. In words: In-vivo inhibition of MAO in rat assessed as dopamine level in brain at 20 mg/kg/day, po administered for 1 week measured post last dose by HPLC method (reference value: 0.459 +/- 0.07 ng/mg). Type of series: functional.
The target in series [10] is T1, Amine oxidase [flavin-containing] A (Rattus norvegicus, UniProt P21396).
T1 sequence (P21396 whole entry): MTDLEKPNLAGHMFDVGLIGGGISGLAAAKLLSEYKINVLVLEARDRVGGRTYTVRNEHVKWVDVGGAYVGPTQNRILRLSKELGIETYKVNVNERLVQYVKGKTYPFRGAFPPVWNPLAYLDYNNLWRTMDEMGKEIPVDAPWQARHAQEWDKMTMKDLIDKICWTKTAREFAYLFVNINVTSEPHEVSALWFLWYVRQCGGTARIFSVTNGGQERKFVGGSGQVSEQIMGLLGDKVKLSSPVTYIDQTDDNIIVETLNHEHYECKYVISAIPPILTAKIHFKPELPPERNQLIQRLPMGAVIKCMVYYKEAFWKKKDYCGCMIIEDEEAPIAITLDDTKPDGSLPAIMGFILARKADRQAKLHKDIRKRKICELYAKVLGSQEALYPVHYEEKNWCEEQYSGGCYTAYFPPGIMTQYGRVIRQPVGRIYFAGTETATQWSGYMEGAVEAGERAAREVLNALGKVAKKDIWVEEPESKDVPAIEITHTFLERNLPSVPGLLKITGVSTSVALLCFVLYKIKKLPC
In words: Inhibition of rat MAOA using 5-hydroxytryptamine as substrate pretreated for 1200 secs followed by substrate addition and measured after 3600 secs.

The target in series [11] is T2, Amine oxidase [flavin-containing] B (Rattus norvegicus, UniProt P19643).
T2 sequence (P19643 whole entry): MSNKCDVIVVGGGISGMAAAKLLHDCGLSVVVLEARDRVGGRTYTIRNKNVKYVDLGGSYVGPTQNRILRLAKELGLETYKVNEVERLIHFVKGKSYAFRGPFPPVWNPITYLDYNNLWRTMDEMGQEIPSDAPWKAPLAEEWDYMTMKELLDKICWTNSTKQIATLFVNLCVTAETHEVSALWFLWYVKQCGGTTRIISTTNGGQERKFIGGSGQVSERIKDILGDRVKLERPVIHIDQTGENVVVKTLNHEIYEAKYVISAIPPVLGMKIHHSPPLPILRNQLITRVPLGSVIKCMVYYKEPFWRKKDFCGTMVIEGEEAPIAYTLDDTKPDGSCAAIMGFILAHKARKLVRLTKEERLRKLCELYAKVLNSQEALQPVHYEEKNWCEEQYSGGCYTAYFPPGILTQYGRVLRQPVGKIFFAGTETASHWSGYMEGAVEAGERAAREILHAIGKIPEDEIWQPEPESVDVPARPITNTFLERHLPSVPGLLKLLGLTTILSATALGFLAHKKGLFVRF
In words: Inhibition of rat MAOB using benzylamine as substrate pretreated for 1200 secs followed by substrate addition and measured after 3600 secs. A digest of the protocol:
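Enzyme: liver mitochondrial MAO prepared by sucrose differential centrifugation and held in 100 mmol/L K-phosphate pH 7.9. Inhibitor pre-incubated with enzyme 1200 s at 37 °C, 5% CO2. Benzylamine was added (final 2 mmol/L; MAO final 0.15 mg/mL) and reacted 3600 s. Stopped with 10% perchloric acid. Benzaldehyde extracted into cyclohexane and read at A240. DMSO blank.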

Series [12] relates to Rattus norvegicus. In words: In-vivo inhibition of MAOB in rat brain at 20 mg/kg/day, po administered for 1 week measured post last dose. Type of series: functional, organism-based.
Series [13] relates to Rattus norvegicus. In words: In-vivo inhibition of MAOB in rat plasma at 20 mg/kg/day, po administered for 1 week measured post last dose. It is filed as functional, organism-based.

The source made the active and inactive calls. The calls are words filed in the database; no cut-off is given here.

In the case of `O=C(NCCO)c1ccc(Cl)cc1`, the Activity stood at 214.8 ng/mL with Rattus norvegicus [1]; 3.73 ng/mg with Rattus norvegicus [4]; 0.753 ng/mg with Rattus norvegicus [6]; 379.4 ng/mL in the series with Rattus norvegicus [7]; 452.7 ng/mL in the series on Rattus norvegicus [8]; 1.51 ng/mg with Rattus norvegicus [9]. Also, in [2], the LD50 worked out at 3090 mg/kg. Moreover, the inhibition result with Rattus norvegicus [3] and in the series on Rattus norvegicus [5] was “Active” throughout.
On to `NCCNC(=O)c1ccc(Cl)cc1`, for which the Activity was determined as 150.4 ng/mL with Rattus norvegicus [1]; 3.13 ng/mg in the series with Rattus norvegicus [4]; 0.613 ng/mg in the series on Rattus norvegicus [6]; 307.5 ng/mL in the series with Rattus norvegicus [7]; 440.4 ng/mL in the series with Rattus norvegicus [8]; 1.21 ng/mg in the series on Rattus norvegicus [9]. Moreover, the LD50 in series [2] was 2810 mg/kg. The inhibition entry in the series with Rattus norvegicus [3] and in the series on Rattus norvegicus [5] was “Active” throughout.
As to `O=C(NCCBr)c1ccc(Cl)cn1`, the IC50 was 790 µM in series [10] and 24.8 µM in series [11].
Taken in the same sequence, the figures for `O=C(NCCBr)c1ccc(Cl)cc1` were 26.8 µM and 895 µM.
With `O=C(NCCO)c1ccc(Cl)cn1`, the Activity with Rattus norvegicus [1] came to 116.4 ng/mL; in the series on Rattus norvegicus [4] it was 4.99 ng/mg; in the series with Rattus norvegicus [6], 0.515 ng/mg; in the series on Rattus norvegicus [7] it was 211.6 ng/mL; in the series on Rattus norvegicus [8], 628.3 ng/mL; in the series with Rattus norvegicus [9] it was 0.768 ng/mg. This compound also registered a median lethal dose (LD50) in series [2] of 3060 mg/kg. Moreover, the inhibition entry in the series on Rattus norvegicus [12] and with Rattus norvegicus [13] was “Active” each time.
In the case of `O=C(NCCN1CCOCC1)c1ccc(Cl)cc1` [MOCLOBEMIDE], in series [11], the 50% inhibitory concentration (IC50) is 783 µM.
With `O=C(NCO)c1ccc(Cl)cc1`, the Activity in the series on Rattus norvegicus [1] is 123.2 ng/mL; in the series on Rattus norvegicus [4] it was 2.64 ng/mg; with Rattus norvegicus [6] it was 0.545 ng/mg; in the series on Rattus norvegicus [7], 231.1 ng/mL; in the series with Rattus norvegicus [8] it was 436.9 ng/mL; with Rattus norvegicus [9] it was 0.832 ng/mg. Further, in series [2], the LD50 is 3000 mg/kg. In addition, the IC50 in series [10] came to 7.49 µM; in series [11] it was 1440 µM. Further, the inhibition entry in the series with Rattus norvegicus [3] and in the series with Rattus norvegicus [5] was “Active” each time.
`NCCNC(=O)c1ccc(Cl)cn1` [LAZABEMIDE]: in [2], the LD50 was in the range of 1000 to 2000 mg/kg.
With `O=C(NCO)c1ccc(Cl)cn1`, the Activity came out at 100.6 ng/mL in the series on Rattus norvegicus [1]; 4.12 ng/mg with Rattus norvegicus [4]; 0.469 ng/mg with Rattus norvegicus [6]; 201.3 ng/mL in the series on Rattus norvegicus [7]; 569.2 ng/mL with Rattus norvegicus [8]; 0.667 ng/mg in the series with Rattus norvegicus [9]. Besides, in series [2], the LD50 was determined as 3000 mg/kg. Further, the inhibition result in the series on Rattus norvegicus [12] and with Rattus norvegicus [13] was “Active” each time.
Take `NCCCNC(=O)c1ccc(Cl)cc1`: the half-inhibitory concentration (IC50) came out at 24.5 µM in [10] and 1610 µM in [11].
